“And” between values parts separate entries of the source, which are not always exact repeats. Equal values may be shown once.
Tests used:
U2OS = experiment: Multiplex assay against U2OS; format: toxicity, cell-based; details: human, number of replicates 2
Procedure, shortened: (§1)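 Tubulin, mitochondrial-mass and membrane-permeability phenotypes are per cents of healthy-nucleus cells. Cells were gated by CellPathfinder machine learning into Hoechst high-intensity objects or normal cells, normal cells into healthy, pyknosed or fragmented nuclei, and pyknosed cells into mitotic or apoptotic. Before that, live cells stained at seeding with Hoechst33342, BioTracker Green Microtubule Cytoskeleton Dye, MitoTracker Red and Annexin V Alexa Fluor 680 were imaged on a CQ1 microscope at 37°C and 5% CO2 after compound addition.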

HEK-293T = experiment: Multiplex assay against HEK293T; format: toxicity, cell-based; details: human, number of replicates 2; procedure, shortened: as §1
[1] = 24 h, 1 µM, compound concentration 1 uM
[2] = 24 h, 10 µM, compound concentration 10 uM
[3] = 48 h, 1 µM, compound concentration 1 uM
[4] = 48 h, 10 µM, compound concentration 10 uM
[5] = 12 h, 1 µM, compound concentration 1 uM
[6] = 12 h, 10 µM, compound concentration 10 uM

Compound: Cc1cc(-c2cnc(N)c3c(-c4ccc5scnc5c4)csc23)n(C)n1
- Population Tubulin-Different-Phenotype (%) (U2OS; [1]): 85% and 83%
- Population Apoptotic (%) (U2OS; [2]): 76% and 84%
- Population Healthy Nuclei (%) (U2OS; [2]): 56% and 80%
- Population Hoechst High Intensity Objects (%) (U2OS; [2]): 1% and 0%
- Population Membrane Permeable-Phenotype (%) (U2OS; [2]): 8% and 7%
- Population Mitochondria Different-Phenotype (%) (U2OS; [2]): 29% and 19%
- Population Mitotic Cells (%) (U2OS; [2]): 23% and 15%
- Population Normal (%) (U2OS; [2]): 98% and 99%
- Population Pyknosed Nuclei (%) (U2OS; [2]): 25% and 15%
- Population Tubulin-Different-Phenotype (%) (U2OS; [2]): 42% and 36%
- Population Apoptotic (%) (U2OS; [3]): 50% and 60%
- Population Fragmented Nuclei (%) (U2OS; [3]): 1% and 5%
- Population Healthy Nuclei (%) (U2OS; [3]): 90% and 86%
- Population Hoechst High Intensity Objects (%) (U2OS; [3]): 0%
- Population Membrane Permeable-Phenotype (%) (U2OS; [3]): 1%
- Population Mitochondria Different-Phenotype (%) (U2OS; [3]): 1%
- Population Mitotic Cells (%) (U2OS; [3]): 50% and 39%
- Population Normal (%) (U2OS; [3]): 100%
- Population Pyknosed Nuclei (%) (U2OS; [3]): 7%
- Population Tubulin-Different-Phenotype (%) (U2OS; [3]): 81% and 83%
- Population Apoptotic (%) (U2OS; [4]): 73% and 82%
- Population Fragmented Nuclei (%) (U2OS; [4]): 12% and 5%
- Population Healthy Nuclei (%) (U2OS; [4]): 52% and 78%
- Population Hoechst High Intensity Objects (%) (U2OS; [4]): 2% and 0%
- Population Membrane Permeable-Phenotype (%) (U2OS; [4]): 7%
- Population Mitochondria Different-Phenotype (%) (U2OS; [4]): 19% and 13%
- Population Mitotic Cells (%) (U2OS; [4]): 26% and 17%
- Population Normal (%) (U2OS; [4]): 97% and 99%
- Population Pyknosed Nuclei (%) (U2OS; [4]): 35% and 15%
- Population Tubulin-Different-Phenotype (%) (U2OS; [4]): 41% and 33%
- Population Apoptotic (%) (HEK-293T; [5]): 53% and 52%
- Population Fragmented Nuclei (%) (HEK-293T; [5]): 5% and 2%
- Population Healthy Nuclei (%) (HEK-293T; [5]): 81% and 85%
- Population Hoechst High Intensity Objects (%) (HEK-293T; [5]): 7% and 6%
- Population Membrane Permeable-Phenotype (%) (HEK-293T; [5]): 3% and 1%
- Population Mitochondria Different-Phenotype (%) (HEK-293T; [5]): 21% and 11%
- Population Mitotic Cells (%) (HEK-293T; [5]): 46% and 47%
- Population Normal (%) (HEK-293T; [5]): 92% and 93%
- Population Pyknosed Nuclei (%) (HEK-293T; [5]): 13% and 11%
- Population Tubulin-Different-Phenotype (%) (HEK-293T; [5]): 61% and 56%
- Total Cell Count (HEK-293T; [5]): 648 and 641
- Population Apoptotic (%) (HEK-293T; [6]): 45% and 68%
- Population Fragmented Nuclei (%) (HEK-293T; [6]): 4% and 3%
- Population Healthy Nuclei (%) (HEK-293T; [6]): 77% and 84%
- Population Hoechst High Intensity Objects (%) (HEK-293T; [6]): 17% and 13%
- Population Membrane Permeable-Phenotype (%) (HEK-293T; [6]): 4% and 2%
- Population Mitochondria Different-Phenotype (%) (HEK-293T; [6]): 59% and 57%
- Population Mitotic Cells (%) (HEK-293T; [6]): 54% and 31%
- Population Normal (%) (HEK-293T; [6]): 82% and 86%
- Population Pyknosed Nuclei (%) (HEK-293T; [6]): 17% and 12%
- Population Tubulin-Different-Phenotype (%) (HEK-293T; [6]): 92% and 91%
- Total Cell Count (HEK-293T; [6]): 429 and 378
- Population Apoptotic (%) (HEK-293T; [1]): 49% and 53%
- Population Fragmented Nuclei (%) (HEK-293T; [1]): 7% and 6%
- Population Healthy Nuclei (%) (HEK-293T; [1]): 85% and 86%
- Population Hoechst High Intensity Objects (%) (HEK-293T; [1]): 8% and 9%
- Population Membrane Permeable-Phenotype (%) (HEK-293T; [1]): 3% and 1%
- Population Mitochondria Different-Phenotype (%) (HEK-293T; [1]): 10% and 4%
- Population Mitotic Cells (%) (HEK-293T; [1]): 50% and 46%
- Population Normal (%) (HEK-293T; [1]): 91% and 90%
- Population Pyknosed Nuclei (%) (HEK-293T; [1]): 7%
- Population Tubulin-Different-Phenotype (%) (HEK-293T; [1]): 38% and 39%
- Total Cell Count (HEK-293T; [1]): 943 and 990
- Population Apoptotic (%) (HEK-293T; [2]): 56% and 69%
- Population Fragmented Nuclei (%) (HEK-293T; [2]): 6% and 3%
- Population Healthy Nuclei (%) (HEK-293T; [2]): 79% and 82%
- Population Hoechst High Intensity Objects (%) (HEK-293T; [2]): 17% and 13%
- Population Membrane Permeable-Phenotype (%) (HEK-293T; [2]): 2% and 1%
- Population Mitochondria Different-Phenotype (%) (HEK-293T; [2]): 65%
- Population Mitotic Cells (%) (HEK-293T; [2]): 43% and 30%
- Population Normal (%) (HEK-293T; [2]): 82% and 86%
- Population Pyknosed Nuclei (%) (HEK-293T; [2]): 14%
- Population Tubulin-Different-Phenotype (%) (HEK-293T; [2]): 94% and 92%
- Total Cell Count (HEK-293T; [2]): 457 and 429
- Population Apoptotic (%) (HEK-293T; [3]): 17% and 10%
- Population Fragmented Nuclei (%) (HEK-293T; [3]): 14% and 9%
- Population Healthy Nuclei (%) (HEK-293T; [3]): 83% and 86%
- Population Hoechst High Intensity Objects (%) (HEK-293T; [3]): 9% and 10%
- Population Membrane Permeable-Phenotype (%) (HEK-293T; [3]): 6% and 2%
- Population Mitochondria Different-Phenotype (%) (HEK-293T; [3]): 0%
- Population Mitotic Cells (%) (HEK-293T; [3]): 82% and 89%
- Population Normal (%) (HEK-293T; [3]): 90% and 89%
- Population Pyknosed Nuclei (%) (HEK-293T; [3]): 2% and 4%
- Population Tubulin-Different-Phenotype (%) (HEK-293T; [3]): 19%
- Total Cell Count (HEK-293T; [3]): 2410 and 2184
- Population Apoptotic (%) (HEK-293T; [4]): 62% and 80%
- Population Fragmented Nuclei (%) (HEK-293T; [4]): 9%
- Population Healthy Nuclei (%) (HEK-293T; [4]): 85% and 84%
- Population Hoechst High Intensity Objects (%) (HEK-293T; [4]): 17%
- Population Membrane Permeable-Phenotype (%) (HEK-293T; [4]): 7% and 2%
- Population Mitochondria Different-Phenotype (%) (HEK-293T; [4]): 24% and 30%
- Population Mitotic Cells (%) (HEK-293T; [4]): 37% and 20%
- Population Normal (%) (HEK-293T; [4]): 82%
- Population Pyknosed Nuclei (%) (HEK-293T; [4]): 5%
- Population Tubulin-Different-Phenotype (%) (HEK-293T; [4]): 89% and 92%
- Total Cell Count (HEK-293T; [4]): 772 and 677
